Test [1] deals with T1, Aminopeptidase N (Sus scrofa) (UniProt P15145).
T1 sequence (whole entry): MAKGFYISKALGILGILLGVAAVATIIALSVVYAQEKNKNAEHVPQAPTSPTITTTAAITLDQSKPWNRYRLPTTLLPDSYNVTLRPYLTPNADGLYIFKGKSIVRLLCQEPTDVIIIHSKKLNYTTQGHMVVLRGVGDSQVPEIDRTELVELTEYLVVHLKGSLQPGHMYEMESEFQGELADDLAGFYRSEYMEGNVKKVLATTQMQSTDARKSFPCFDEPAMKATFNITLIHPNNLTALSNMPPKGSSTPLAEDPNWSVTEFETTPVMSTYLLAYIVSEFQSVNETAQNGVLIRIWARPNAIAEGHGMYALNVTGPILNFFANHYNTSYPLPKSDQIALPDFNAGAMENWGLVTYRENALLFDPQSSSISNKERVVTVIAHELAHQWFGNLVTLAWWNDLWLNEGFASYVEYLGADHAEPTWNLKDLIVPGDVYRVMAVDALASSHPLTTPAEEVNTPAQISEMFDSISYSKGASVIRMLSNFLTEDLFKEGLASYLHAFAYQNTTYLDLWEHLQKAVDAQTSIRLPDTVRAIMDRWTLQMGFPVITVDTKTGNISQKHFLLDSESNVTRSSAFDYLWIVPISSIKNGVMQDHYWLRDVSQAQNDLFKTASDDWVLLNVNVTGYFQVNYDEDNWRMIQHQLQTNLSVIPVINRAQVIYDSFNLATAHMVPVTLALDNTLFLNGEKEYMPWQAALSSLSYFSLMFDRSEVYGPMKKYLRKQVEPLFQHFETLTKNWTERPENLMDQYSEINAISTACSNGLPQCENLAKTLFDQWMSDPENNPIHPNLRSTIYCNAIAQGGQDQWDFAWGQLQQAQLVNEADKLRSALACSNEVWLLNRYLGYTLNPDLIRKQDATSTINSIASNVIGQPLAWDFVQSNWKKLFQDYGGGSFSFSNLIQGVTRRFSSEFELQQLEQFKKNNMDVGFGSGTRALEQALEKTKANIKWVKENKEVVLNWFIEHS
The test is described as follows: Inhibition of pig aminopeptidase N assessed as ACC fluorophore released after 30 mins using Alanine ACC as substrate. The method in brief:
(§1)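 Enzyme (0.45 nM) preincubated 30 min at 37 C with phosphinate inhibitor (eight concentrations) in 100 mM Tris-HCl pH 7.5 (buffer made at 20 C), final DMSO 1%. Ala-ACC added at 50 uM final. ACC release read continuously in kinetic mode, ex 355/em 460 nm. IC50 values are means of two experiments.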

Test [2] addresses T2, Aminopeptidase N (Rattus norvegicus) (UniProt P15684).
T2 sequence (whole entry): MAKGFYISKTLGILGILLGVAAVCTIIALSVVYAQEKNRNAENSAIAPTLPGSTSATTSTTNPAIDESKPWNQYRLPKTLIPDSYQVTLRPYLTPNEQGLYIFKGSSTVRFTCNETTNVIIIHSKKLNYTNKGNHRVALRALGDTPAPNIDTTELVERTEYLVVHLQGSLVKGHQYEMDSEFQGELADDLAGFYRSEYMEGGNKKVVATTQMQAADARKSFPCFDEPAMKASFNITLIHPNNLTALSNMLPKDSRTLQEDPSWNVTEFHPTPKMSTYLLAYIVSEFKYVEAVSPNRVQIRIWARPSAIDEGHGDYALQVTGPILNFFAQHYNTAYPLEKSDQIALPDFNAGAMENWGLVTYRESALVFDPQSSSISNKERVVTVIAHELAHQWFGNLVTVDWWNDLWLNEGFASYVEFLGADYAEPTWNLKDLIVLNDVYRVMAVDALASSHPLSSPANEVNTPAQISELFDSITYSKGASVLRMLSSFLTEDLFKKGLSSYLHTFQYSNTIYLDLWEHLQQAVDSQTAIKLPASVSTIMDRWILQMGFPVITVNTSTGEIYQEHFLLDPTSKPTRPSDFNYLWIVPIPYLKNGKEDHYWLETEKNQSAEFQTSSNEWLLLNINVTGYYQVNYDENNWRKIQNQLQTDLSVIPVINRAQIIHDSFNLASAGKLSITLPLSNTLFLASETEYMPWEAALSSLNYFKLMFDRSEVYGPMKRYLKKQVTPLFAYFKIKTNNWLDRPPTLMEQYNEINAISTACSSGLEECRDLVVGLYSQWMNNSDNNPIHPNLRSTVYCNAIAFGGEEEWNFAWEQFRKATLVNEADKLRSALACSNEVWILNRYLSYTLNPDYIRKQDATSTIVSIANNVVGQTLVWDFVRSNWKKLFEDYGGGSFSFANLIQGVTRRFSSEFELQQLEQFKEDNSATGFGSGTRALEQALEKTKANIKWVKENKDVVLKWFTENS
The test can be described thus: Inhibition of rat aminopeptidase N assessed as ACC fluorophore released after 30 mins using Alanine ACC as substrate. The procedure, abridged: as §1

Test [3] in a line: Selectivity ratio of IC50 for rat aminopeptidase N to the IC50 for human aminopeptidase N.
Test [4] is described as follows: Selectivity ratio of IC50 for pig aminopeptidase N to the IC50 for human aminopeptidase N.

Bounds are passed on as bounds.

Consider `CC(C)c1ccc(C(O)P(=O)(O)C(C)N)cc1` (centres undefined), for which the IC50 in test [1] is 1.2 µM; in test [2], 3.5 µM.
The like results for `CCC(N)P(=O)(O)C(=S)NCCCSC` (centres undefined) were, in that order, 1.65 µM and 2.5 µM.
The like results for `CCCNC(=S)P(=O)(O)C(N)CCc1ccccc1` (centres undefined) were, in that order, 1.45 µM and 1.35 µM.
The like results for `CCOC(=O)c1ccc(CNC(=S)P(=O)(O)C(C)N)cc1` (centres undefined) were, in that order, greater than 20 µM and greater than 20 µM.
Regarding `NC(CCc1ccccc1)P(=O)(O)C(=S)NCc1ccccc1` (centres undefined), the IC50 in test [1] was determined as 2.3 µM; in test [2] it was 2.5 µM.
On to `CC(C)CNC(=S)P(=O)(O)C(N)C(C)C` (centres undefined), for which the results for the IC50 in test [1] and in test [2] were 4.8 µM and 8.95 µM, respectively.
`COc1ccc(CNC(=S)P(=O)(O)C(C)N)cc1` (centres undefined): the IC50 in test [1] and in test [2] was greater than 20 µM each time.
In the case of `NC(c1ccccc1)P(=O)(O)C(O)c1ccccc1` (centres undefined), the IC50 is 0.55 µM in test [1] and 0.46 µM in test [2].
The like results for `CNC(=S)P(=O)(O)C(N)C(C)C` (centres undefined) were, in that order, 10.2 µM and 21.4 µM.
As for `CC(C)CC(O)P(=O)(O)C(N)c1ccccc1` (centres undefined), the IC50 in test [1] was found to be 12 µM; in test [2], 4.7 µM.
The like results for `CC(C)C(N)P(=O)(O)C(O)CCc1ccccc1` (centres undefined) were, in that order, 0.5 µM and 1.1 µM.
On the same counts, the results for `CCCCC(N)P(=O)(O)C(=S)NCCc1ccccc1` (centres undefined) are 0.25 µM and 0.62 µM.
On the same counts, the results for `CCCCC(N)P(=O)(O)C(O)C(C)c1ccccc1` (centres undefined) are 0.22 µM and 0.46 µM.
With `CCCCCCNC(=S)P(=O)(O)C(N)CC(C)C` (centres undefined), the results for the IC50 in test [1] and in test [2] were 1.4 µM and 1.7 µM, respectively.
The like results for `CCCCC(N)P(=O)(O)C(O)CCc1ccccc1` (centres undefined) were, in that order, 0.21 µM and 0.52 µM.
With `CCCC(N)P(=O)(O)C(=S)NCc1ccc(C(=O)O)cc1` (centres undefined), the IC50 in test [1] and in test [2] was greater than 20 µM each time.
As to `COC(=O)c1ccccc1CNC(=S)P(=O)(O)C(N)CC(C)C` (centres undefined), the IC50 in test [1] and in test [2] was greater than 20 µM each time.
Take `CCCCC(N)P(=O)(O)C(=S)NCc1ccccc1C(=O)OC` (centres undefined): the IC50 in test [1] and in test [2] was greater than 20 µM each time.
Regarding `CCCC(N)P(=O)(O)C(=S)NCCc1ccccc1` (centres undefined), the IC50 turned out to be 1.35 µM in test [1] and 2.55 µM in test [2].
On the same counts, the results for `CC(O)P(=O)(O)C(N)c1ccccc1` (centres undefined) are 48 µM and 15.2 µM.
The like results for `CCCC(N)P(=O)(O)C(=S)NCc1ccccc1C(=O)OC` (centres undefined) were, in that order, greater than 20 µM and greater than 20 µM.
The like results for `CCCC(N)P(=O)(O)C(=S)NCc1ccc(C(=O)OCC)cc1` (centres undefined) were, in that order, greater than 20 µM and greater than 20 µM.
Consider `CCCCC(N)P(=O)(O)C(O)c1ccc(O)cc1` (centres undefined), for which the IC50 in test [1] was 5.8 µM; in test [2], 6.2 µM.
On the same counts, the results for `CC(C)CC(N)P(=O)(O)C(=S)NCc1ccccc1` (centres undefined) are 2.8 µM and 5.1 µM.
Consider `CC(N)P(=O)(O)C(=S)NCc1ccccc1` (centres undefined), for which the concentration for half-maximal inhibition (IC50) in test [1] came out at 1.9 µM; in test [2] it was 1.45 µM.
The like results for `NC(Cc1ccccc1)P(=O)(O)C(O)CCc1ccccc1` (centres undefined) were, in that order, 0.66 µM and 1.6 µM.
On the same counts, the results for `CCCCC(N)P(=O)(O)C(=S)NCc1ccc(OC)cc1` (centres undefined) are 0.46 µM and 1.05 µM.
On the same counts, the results for `CC(N)P(=O)(O)C(=S)NCCc1ccccc1` (centres undefined) are 5.2 µM and 8.7 µM.
Turning to `CC(C)CC(N)P(=O)(O)C(=S)NCCc1ccccc1` (centres undefined), the IC50 in test [1] came out at 4.2 µM; in test [2], 5.4 µM.
On the same counts, the results for `CCCC(N)P(=O)(O)C(=S)NCc1ccccc1` (centres undefined) are 1.6 µM and 2.1 µM.
Take `CCOC(=O)c1ccc(CNC(=S)P(=O)(O)C(N)CCc2ccccc2)cc1` (centres undefined): the IC50 in test [1] and in test [2] was greater than 20 µM in each case.
On to `CCC(N)P(=O)(O)C(O)CCc1ccccc1` (centres undefined), for which the IC50 in test [1] was found to be 1.3 µM; in test [2], 2.4 µM.
As to `CSCCCNC(=S)P(=O)(O)C(N)CCc1ccccc1` (centres undefined), the IC50 was 1.55 µM in test [1] and 1.65 µM in test [2].
The like results for `NC(CCc1ccccc1)P(=O)(O)C(O)CCc1ccccc1` (centres undefined) were, in that order, 0.22 µM and 0.4 µM.
The like results for `CCCC(N)P(=O)(O)C(O)Cc1ccccc1` (centres undefined) were, in that order, 0.95 µM and 1.2 µM.
The like results for `CCCC(N)P(=O)(O)C(=S)NCCCSC` (centres undefined) were, in that order, 1.95 µM and 1.45 µM.
For the compound `CCCCCCNC(=S)P(=O)(O)C(N)C(C)C` (centres undefined), the IC50 in test [1] amounted to 1.7 µM; in test [2], 5.05 µM.
The like results for `CCCCC(N)P(=O)(O)C(=S)NCC(=O)OCc1ccccc1` (centres undefined) were, in that order, greater than 20 µM and greater than 20 µM.
On the same counts, the results for `CNC(=S)P(=O)(O)C(N)CC(C)C` (centres undefined) are greater than 20 µM and 10.8 µM.
The like results for `CCCC(N)P(=O)(O)C(=S)NCc1ccc(OC)cc1` (centres undefined) were, in that order, 2.15 µM and 2.45 µM.
Turning to `COc1ccc(CNC(=S)P(=O)(O)C(N)CCc2ccccc2)cc1` (centres undefined), the Ratio IC50 in test [3] and in test [4] was 4 each time. For the same compound, the 50% inhibitory concentration (IC50) in test [1] and in test [2] was 2.65 µM each time.
On to `CC(C)CC(N)P(=O)(O)C(O)CCc1ccccc1` (centres undefined), for which the values for the IC50 in test [1] and in test [2] were 1 µM and 0.92 µM, respectively.
On the same counts, the results for `CSCCCNC(=S)P(=O)(O)C(C)N` (centres undefined) are 2.45 µM and 3.45 µM.
The like results for `NC(c1ccccc1)P(=O)(O)C(O)CCc1ccccc1` (centres undefined) were, in that order, 0.24 µM and 2.2 µM.
The like results for `CCCCC(N)P(=O)(O)C(=S)NCc1ccccc1` (centres undefined) were, in that order, 0.62 µM and 1.1 µM.
As to `CCCCC(N)P(=O)(O)C(=S)NCCCSC` (centres undefined), the results for the IC50 in test [1] and in test [2] were 0.36 µM and 0.61 µM, respectively.

The values above are taken from ChEMBL document CHEMBL1156183, “Identification of very potent inhibitor of human aminopeptidase N (CD13)” (Bioorg Med Chem Lett, 2010).
